Results reported in ChEMBL document CHEMBL1136634, “Synthesis and photoreactivity of caged blockers for glutamate transporters” (Bioorg Med Chem Lett, 2003).

Experiments:
[1] = Glutamate uptake inhibition assay on glutamate transporters (excitatory amino acid transporters EAAT2) stably expressed on MDCK cells before U.V radiation; type: cell-based; conditions: Canis lupus familiaris
[2] = Glutamate uptake inhibition assay on glutamate transporters (excitatory amino acid transporters EAAT2) stably expressed on MDCK cells after 10 min U.V irradiation; type: cell-based; conditions: Canis lupus familiaris, light or radiation study
How it was run: (§1)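 Before assay, caged compound in PBS(+) (1 mM CaCl2, 1 mM MgCl2, pH 7.4) was held in 1 mm quartz cuvettes in a dark box and irradiated with a 365 nm UV hand lamp at room temperature. Relative specific uptake came from three experiments, and IC50 was derived.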

[3] = Glutamate uptake inhibition assay on glutamate transporters (excitatory amino acid transporters EAAT2) stably expressed on MDCK cells after 1 min U.V irradiation; type: cell-based; conditions: Canis lupus familiaris, light or radiation study; how it was run: as §1
[4] = Glutamate uptake inhibition assay on glutamate transporters (excitatory amino acid transporters EAAT2) stably expressed on MDCK cells after 20 min U.V irradiation; type: cell-based; conditions: Canis lupus familiaris, light or radiation study; how it was run: as §1
[5] = Glutamate uptake inhibition assay on glutamate transporters (excitatory amino acid transporters EAAT2) stably expressed on MDCK cells after 5 min U.V irradiation; type: cell-based; conditions: Canis lupus familiaris, light or radiation study; how it was run: as §1
[6] = Half-life was determined; type: ADME; conditions: human
[7] = Glutamate uptake inhibition assay on EAAT2 stably expressed on MDCK cells; type: cell-based, Canis lupus familiaris

Row | IC50 [1] [µM] | half-life [6] [min] | IC50 ([7]; Canis lupus familiaris, MDCK) [µM] | Structure (SMILES) | also measured
1 | 124 | 3.7 | – | N[C@H](C(=O)OCc1cc(=O)oc2cc(OCC(=O)O)ccc12)[C@H](OCc1ccccc1)C(=O)O | IC50 [2]: 7 µM; IC50 [3]: 24 µM; IC50 [4]: 5.6 µM; IC50 [5]: 8.6 µM
2 | – | 3.9 | 124 | COc1ccc2c(COC(=O)[C@@H](N)[C@H](OCc3ccccc3)C(=O)O)cc(=O)oc2c1 | –

Further lines, the compound ahead of its results:

Row | Structure (SMILES) | IC50 [1] [µM] | half-life [6] [min] | IC50 ([7]; Canis lupus familiaris, MDCK) [µM] | also measured
3 | N[C@H](C(=O)O)[C@H](OCc1ccccc1)C(=O)O | 1.3 | – | – | –
4 | COc1cc(C(C)OC(=O)[C@@H](N)[C@H](OCc2ccccc2)C(=O)O)c([N+](=O)[O-])cc1OC (stereo in doubt; 3b) | – | 45.2 | 111 | –
5 | COc1cc(C(C)OC(=O)[C@@H](N)[C@H](OCc2ccccc2)C(=O)O)c([N+](=O)[O-])cc1OC (stereo in doubt; 3a) | – | – | – | T1/2 [6]: 57.2 min; IC50 ([7]; mdck): 103 µM
